Broadly, the IC50 is the midpoint of a concentration-inhibition curve. A low value points to greater potency in that assay.

Experimental findings from ChEMBL document CHEMBL1145096, “Synthesis and cytotoxic activity of two novel 1-dodecylthio-2-decyloxypropyl-3-phosphatidic acid conjugates with gemcitabine and cytosine arabinoside” (J Med Chem, 2003) are described below.

The subject of one test is BG-1 cell line. Put plainly: Inhibitory activity against BG-1 (human, […] adenocarcinoma) cell line. The test is classed as functional, cell-based. The procedure, abridged: (§1)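 Cells kept in log phase in RPMI-1640 with 10% FBS and 1% penicillin-streptomycin, humidified 5% CO2/95% air, 37 °C. Viability read by CellTiter 96 aqueous proliferation assay (microplate optical density). Drug-treated optical densities compared with untreated controls; IC50 obtained by nonlinear regression.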

The next test concerns CEM-SS. The test can be described thus: Inhibitory activity against CEM-SS (human T-4 lymphoblastoid clone) cell line. The test is classed as functional, cell-based. The procedure, abridged:
as §1

In another test the test system is BXPC-3. The test can be described thus: Inhibitory activity against BxPC3 (human,pancreas,adenocarcinoma) cell line. It counts as functional, cell-based. The procedure, abridged: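 BxPC3 grown in log phase in RPMI-1640 plus 10% FBS, 10 mM HEPES, 1.5 g/L NaHCO3, sodium pyruvate and 1% penicillin-streptomycin, at 37 °C under 5% CO2. CellTiter 96 aqueous proliferation readout by optical density. Treated wells compared with untreated controls; IC50 from nonlinear regression.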

In the next test the test system is HT-29. Put plainly: Inhibitory activity against HT-29 (human,colon,adenocarcinoma) cell line. It counts as functional, cell-based. The procedure, abridged:
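Colon line kept in log phase in McCoy's 5A modified medium with 10% FBS and 1% penicillin-streptomycin, 37 °C, 5% CO2 humidified. Proliferation measured by CellTiter 96 aqueous assay (optical density) against untreated cells; IC50 fitted by nonlinear regression.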

For the next test, the system named is HeLa. Put plainly: Inhibitory activity against HeLa (human, epitheloid carcinoma, cervix) cell line. The test is classed as functional, cell-based. Put shortly: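 HeLa maintained in log phase in DMEM, 10% FBS, 1% penicillin-streptomycin, humidified 5% CO2 at 37 °C. Growth quantified with CellTiter 96 aqueous assay by microplate optical density. Values expressed relative to untreated controls; IC50 by nonlinear regression.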

The test system of the next test is MCF7. The test can be described thus: Inhibitory activity against MCF-7/WT-2'' (human, breast carcinoma) cell line. The test is classed as functional, cell-based. The procedure, abridged: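 MCF7/WT-2' grown in log phase in D-MEM/F-12 with 10% FBS, 10 μg/mL insulin and 1% penicillin-streptomycin, 37 °C, 5% CO2. Read-out was CellTiter 96 aqueous proliferation assay (optical density) versus untreated control. IC50 derived by nonlinear regression.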

The subject of the next test is SK-LU-1. The test can be described thus: Inhibitory activity against SK-LU-1 (human,lung,adenocarcinoma) cell line. The test is classed as functional, cell-based. Put shortly:
(§2)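 Maintained in log phase in MEM with 10% FBS and 1% penicillin-streptomycin at 37 °C in humidified 5% CO2. Cell proliferation read with CellTiter 96 aqueous assay by optical density. Treated versus untreated control; IC50 calculated by nonlinear regression.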

A further test relates to U373 MG. Put plainly: Inhibitory activity against U373-MG (human, glioblastoma) cell line. It counts as functional, cell-based, U-373MG ATCC. The procedure, abridged: as §2
For the next test, the system named is HL-60. The test can be described thus: Inhibitory activity against HL-60 (human, promyelocytic leukemia) cell line. It counts as functional, cell-based. The procedure, abridged:
as §1

For the next test, the system named is SCC-25. The test can be described thus: Inhibitory activity against SCC-25 (human, squamous cell carcinoma, tongue) cell line. The test is classed as functional, cell-based. The procedure, abridged:
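SCC-25 cultured in log phase in DMEM with 10% FBS, 400 ng/mL hydrocortisone and 1% penicillin-streptomycin, humidified 5% CO2/95% air, 37 °C. CellTiter 96 aqueous assay, optical density compared with untreated cells; IC50 from nonlinear regression.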

As for `Nc1ccn([C@@H]2O[C@H](CO)[C@@H](O)C2(F)F)c(=O)n1` [GEMCITABINE], the IC50 with BG-1 cell line amounted to 680 nM; in the test on CEM-SS, 30 nM; in the test on BXPC-3, 160 nM; with HT-29 it was 43 nM; in the test with HeLa, 8 nM; with MCF7, 1660 nM. The IC50 stood at 55 nM in the test on SK-LU-1, 130 nM with U373 MG, 330 nM in the test on HL-60 and 47 nM in the test with SCC-25.
Consider `Nc1ccn([C@@H]2O[C@H](CO)[C@@H](O)[C@@H]2O)c(=O)n1` [CYTARABINE], for which the IC50 in the test on HL-60 stood at 760 nM.
Regarding `CCCCCCCCCCCCSCC(COP(=O)(O)OC[C@H]1O[C@@H](n2ccc(N)nc2=O)C(F)(F)[C@@H]1O)OCCCCCCCCCC` (some centres not stated), the IC50 turned out to be 1840 nM in the test with BG-1 cell line; 600 nM with CEM-SS; 1590 nM with BXPC-3; 750 nM in the test with HT-29; 690 nM with HeLa; 1730 nM with MCF7. The IC50 in the test on SK-LU-1 is 1120 nM; in the test on U373 MG, 290 nM; with HL-60, 1800 nM; with SCC-25, 590 nM.
`CCCCCCCCCCCCSCC(COP(=O)(O)OCC1OC(n2ccc(N)nc2=O)[C@@H](O)C1O)OCCCCCCCCCC` (some centres not stated) returned an IC50 in the test with HL-60 of 67300 nM.
